In series [1] the test system is Respiratory syncytial virus. Description: Antiviral activity against RSV A2 infected in african green monkey Vero cells after 5 days by plaque reduction assay. It is filed as functional, organism-based. Conditions: human respiratory syncytial virus, A2, Vero, 120 h. In outline: (§1)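 Plaque reduction assay. Vero 76 cells at 2 × 10^5/well, grown overnight to confluence in D-MEM with 10% FBS. Infected 2 h with 50–100 PFU/well, unadsorbed virus removed. Overlay of D-MEM with 1% inactivated FBS and 0.75% methylcellulose, with or without serial compound dilutions. Incubated at 37 °C for 3 days (HSV-1 KOS, CVB-2 Ohio-1) or 5 days (RSV A2). Fixed and stained with crystal violet in 50% ethanol; plaques counted; EC50 by linear regression.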
For orientation: Plaque reduction counts the foci of infection that form in a cell layer.

The nature of series [2]: Selectivity index, ratio of CC50 for human MT4 cells to EC50 for Vaccinia virus Elstree-Lister. It counts as toxicity, cell-based. Conditions: read-out: Ratio CC50/EC50.
A short description of series [3]: Selectivity index, ratio of CC50 for african green monkey Vero cells to EC50 for Vaccinia virus Elstree-Lister. It counts as toxicity, cell-based. Conditions: read-out: Ratio CC50/EC50.
The test system of series [4] is Human immunodeficiency virus 1. Description: Antiviral activity against HIV1 3B infected in human MT4 cells assessed as protection from virus-induced cytopathogenicity after 4 days by MTT method. It counts as functional, organism-based. In outline:
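MT-4 cells, 1 × 10^4/well in RPMI with or without serial compound dilutions, infected with HIV-1 IIIB, 100 CCID50 (m.o.i. 0.01). Protection from virus-induced cytopathogenicity read by MTT.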
In general terms: Damage to the host cells serves as the signal in cytopathic effect assays.

A short description of series [5]: Cytotoxicity against BHK cells after 48 to 96 hrs by MTT assay. It is filed as cell-based, Mesocricetus auratus. Conditions: hamster. The gist of the method:
(§2)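 Cell seeding: MDBK at 6 × 10^5 cells/mL in MEM-E with 10% horse serum and 1 mM Na pyruvate; BHK at 1 × 10^6 cells/mL in MEM-E with 10% FBS. Serial compound dilutions, 37 °C, 5% CO2. Viability of mock-infected cells by MTT after 48–96 h; CC50 is the concentration reducing viability by 50%.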
(In general: Tetrazolium dyes change colour on reduction, which living cells bring about.)

Another series deals with Yellow fever virus. The experiment in a line: Antiviral activity against Yellow fever virus 17D infected in BHK cells assessed as protection from virus-induced cytopathogenicity after 3 to 4 days by MTT method. It counts as functional, organism-based.
The test system of another series is Vaccinia virus. The experiment in a line: Antiviral activity against Vaccinia virus Elstree-Lister infected in african green monkey Vero cells after 3 days by plaque reduction assay. It counts as functional, organism-based. Conditions: Orthopoxvirus vaccinia, 72 h.
Another series relates to Coxsackievirus B2. The experiment in a line: Antiviral activity against Human coxsackievirus B2 Ohio-1 infected in african green monkey Vero cells after 3 days by plaque reduction assay. It is filed as functional, organism-based, Coxsackievirus B2 (strain Ohio-1). The gist of the method:
as §1

Series [6] concerns Bovine viral diarrhea virus 1. Description: Antiviral activity against Bovine viral diarrhea virus NADL infected in MDBK cells assessed as protection from virus-induced cytopathogenicity after 3 to 4 days by MTT method. It counts as functional, organism-based, Bovine viral diarrhea virus 1-NADL. The gist of the method:
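Cytopathogenicity protection assay. MDBK cells at 3 × 10^4/well, grown overnight to confluence. Infected with BVDV NADL at m.o.i. 0.01 in MEM-E with 0.5% inactivated FBS, 1 mM Na pyruvate and 1% kanamycin. Serial compound dilutions added after 1 h. After 3–4 days at 37 °C, viability read by MTT; EC50 is the concentration giving 50% protection.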

Series [7] deals with Vesicular stomatitis virus. The experiment in a line: Antiviral activity against VSV Indiana lab infected in african green monkey Vero cells after 2 days by plaque reduction assay. It counts as functional, organism-based.
Series [8] can be described thus: (§3) Cytotoxicity against human MT4 cells after 96 hrs by MTT assay. Conditions: MT4 cells. It counts as cell-based. The gist of the method:
(§4)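 Exponentially growing MT-4 cells at 1 × 10^5 cells/mL in RPMI-1640 with 10% FCS, exposed to serial compound dilutions at 37 °C, 5% CO2. Viability by MTT after 96 h; CC50 is the concentration reducing viability of mock-infected cells by 50%.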

Series [9] can be described thus: Cytotoxicity against MDBK cells after 48 to 96 hrs by MTT assay. It is filed as cell-based, Bos taurus. Conditions: cattle. In outline:
as §2

A short description of series [10]: Cytotoxicity against african green monkey Vero cells. It counts as cell-based. Conditions: chlorocebus sabaeus. In outline: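 Vero 76 monolayers exposed to serial compound dilutions, run in parallel on the same 24-well plates as the plaque-reduction assays. CC50 is the concentration reducing viability of mock-infected cells by 50%.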
Another series deals with Poliovirus 1. The experiment in a line: Antiviral activity against Polio virus type1 Sabin strain Chat infected in african green monkey Vero cells after 2 days by plaque reduction assay. Conditions: Enterovirus C, 48 h. It is filed as functional, organism-based, Human poliovirus 1 strain Sabin.
Another series deals with Human alphaherpesvirus 1. The experiment in a line: Antiviral activity against HSV1 KOS infected in african green monkey Vero cells after 3 days by plaque reduction assay. It is filed as functional, organism-based. Conditions: Human alphaherpesvirus 1, KOS, 72 h. The gist of the method: as §1
A short description of series [11]: Cytotoxicity against human HuH7 cells after 72 hrs. It counts as cell-based, Huh-7. In outline:
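GS4.1 replicon cells treated as in the replicon assay (twofold dilutions up to 75 µM, 72 h). Viability by CellTiter 96 AQueous One Solution; CC50 from % cytotoxicity versus concentration.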

The subject of series [12] is Hepatitis C virus. Description: Inhibition of HCV 1b NS5B Cdelta21 RNA dependent RNA polymerase expressed in Escherichia coli after 30 mins by fluorescence assay. Conditions: 0.5 h. It counts as functional, Hepatitis C virus subtype 1b. In outline:
(§5)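 N-His-tagged NS5B from E. coli Rosetta2(DE3)pLysS (BVDV C-terminal Δ24; HCV1b Δ21), Ni-NTA purified, 500–600 ng per 20 µL reaction. Template 10 µg/mL poly(rC), primer 0.1 µg/mL oligo(rG)12, substrate 80 µM GTP; 20 mM Tris pH 7.0, 0.5 mM MnCl2 or 5 mM MgCl2, 5% DMSO. Enzyme pre-incubated with drug 30 min at room temperature.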

In series [13] the test system is Bovine viral diarrhea virus 1. Description: Antiviral activity against Bovine viral diarrhea virus NADL infected in MDBK cells assessed as inhibition of viral replication administered up to 4 hrs post infection measured after 24 to 36 hrs by plaque reduction assay. It is filed as functional, organism-based. Conditions: Bovine viral diarrhea virus 1-NADL. In outline: (§6)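 MDBK monolayers inoculated at room temperature with BVDV NADL, 300 PFU (m.o.i. 0.01 PFU/cell), 60 min adsorption, washed, kept in MEM-E + 1 mM Na pyruvate + 0.5% inactivated FBS at 37 °C. Medium containing 10× compound added for one window (−1–0, 0–2, 2–4 … 12–14 h), then washed out and fresh medium given. CPE scored at 24–36 h; viral titre by plaque assay.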

Series [14] relates to Hepatitis C virus. Description: Antiviral activity against HCV Con1 expressed in human HuH7 cells assessed as NS4A expression after 72 hrs by ELISA-based replicon assay. It counts as functional, organism-based, Hepacivirus hominis. Conditions: isolate Con1, Huh-7, 72 h. The gist of the method: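 GS4.1 cells (Huh-7 carrying HCV Con1 subgenomic replicon) at 7.5 × 10^3/well. Ten twofold compound dilutions (top 75 µM), 0.5% DMSO, 72 h at 37 °C; replicon-free Huh-7 as negative control. NS4A measured by ELISA with anti-NS4A mAb A-236, peroxidase secondary and o-phenylenediamine, absorbance 492 nm. EC50 by four-parameter sigmoidal fit.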

For series [15], the system named is Bovine viral diarrhea virus 1. Description: Antiviral activity against Bovine viral diarrhea virus NADL infected in MDBK cells assessed as inhibition of post viral entry pre-budding stage of replication administered at 13 hrs post infection measured after 24 to 36 hrs by plaque reduction assay. Conditions: Bovine viral diarrhea virus 1-NADL. It is filed as functional, organism-based. The gist of the method: as §6

Series [16] in a line: Selectivity index, ratio of CC50 for MDBK cells to EC50 for Bovine viral diarrhea virus NADL. It is filed as toxicity, cell-based. Conditions: cattle, read-out: Ratio CC50/EC50.
The nature of series [17]: Inhibition of Bovine viral diarrhea virus NADL NS5B Cdelta24 RNA dependent RNA polymerase expressed in Escherichia coli after 30 mins by fluorescence assay. Further details: species or system Bovine viral diarrhea virus 1-NADL. In outline: as §5
Series [18] is described as follows: Selectivity index, ratio of CC50 for human MT4 cells to EC50 for Bovine viral diarrhea virus NADL. Conditions: read-out: Ratio CC50/EC50. It counts as toxicity, cell-based.
The test system of series [19] is Bovine viral diarrhea virus 1. Description: Antiviral activity against Bovine viral diarrhea virus NADL infected in MDBK cells assessed as protection from virus-induced cytopathogenicity administered up to 6 hrs post infection measured after 24 to 36 hrs by plaque reduction assay. Conditions: Bovine viral diarrhea virus 1-NADL. It counts as functional, organism-based. The gist of the method: as §6

Another series concerns MT4. The series is described as §3. It is filed as cell-based. Conditions: mt4, 96 h, 96 h. In outline:
as §4

The mark [20] stands for this setting: Bovine viral diarrhea virus isolates and strains, MDBK.

pEC50, pIC50: −log10 of the molar value. Activity calls are given as the source filed them.

Turning to `O=[N+]([O-])c1ccc(-c2nc3cc(Cl)c(Cl)cc3[nH]2)cc1`, the pEC50 in [1] was less than 4.00; in the series on Yellow fever virus, less than 4.00; with Vaccinia virus, 7.00; in the series with Coxsackievirus B2 (Enterovirus B, Vero, 72 h), less than 4.00; in [6] (setting [20]) it was less than 4.25; with Poliovirus 1, less than 4.00. Besides, in the series with Human alphaherpesvirus 1, the pEC50 was less than 4.00. In addition, the selectivity ratio in series [2] is 170; in series [3] it was not below 1000. The result in series [4] and in series [7] was inactive. The cytotoxic concentration (CC50) was more than 100 µM in series [5], 56 µM in [9] (MDBK cells) and not below 100 µM in series [10]. Besides, the cytotoxic concentration (CC50) at 96 h in series [8] turned out to be 17 µM.
Turning to `CC(=O)Nc1ccc(-c2nc3cc([N+](=O)[O-])ccc3[nH]2)cc1`, the result in series [4] and in series [7] was inactive. Moreover, the half-maximal cytotoxic concentration (CC50) in [5], in series [9] (MDBK cells) and in [10] was more than 100 µM each time. In series [11], this molecule yielded a 50% cytotoxic concentration (CC50) at 72 h of more than 90 µM. Moreover, the negative logarithm of the EC50 (pEC50) was less than 4.00 in the series on Yellow fever virus; less than 4.00 with Coxsackievirus B2 (Enterovirus B, Vero, 72 h); 6.10 in series [6] (setting [20]); 4.42 with Hepatitis C virus [14]; less than 4.00 in the series on Poliovirus 1; less than 4.00 with Human alphaherpesvirus 1. In addition, the negative logarithm of the IC50 (pIC50) in the series with Hepatitis C virus [12] was 4.52; in [17], 4.92. In addition, the result in [13], in [15] and in [19] was Active. Besides, the selectivity ratio in [16] and in series [18] was more than 125 each time. This molecule also registered a cytotoxic concentration (CC50) at 96 h in series [8] of more than 100 µM.
As for `O=C(CN1CCOCC1)Nc1ccc(-c2nc3cc(Cl)c(Cl)cc3[nH]2)cc1`, the result in [4] and in [7] was inactive. The CC50 (in [5]; in the series on MT4; in series [9] (mdbk); in series [10]) was more than 100 µM in each case. Moreover, the pEC50 (in the series with Yellow fever virus; with Coxsackievirus B2 (vero); in [6] (mdbk)) was less than 4.00 throughout.

A word on the pEC50: it is −log10 of the EC50, conventionally taken in molar units. The term CC50 denotes the concentration giving 50% cytotoxicity. The term pIC50 denotes the IC50 on a negative log10 scale, so that one unit is a factor of ten.

The values are drawn from ChEMBL document CHEMBL1156237, “Antiviral activity of benzimidazole derivatives. II. Antiviral activity of 2-phenylbenzimidazole derivatives” (Bioorg Med Chem, 2010).
